{
  "source": "ChEMBL document CHEMBL3259553",
  "about": "(J Med Chem, 2014)",
  "key": {"[1]": {"experiment": "Intrinsic clearance in human hepatocytes assessed per million cells", "type": "ADME, cell-based, Hepatocyte", "conditions": "read-out: CLH"}, "[2]": {"experiment": "Ratio of drug uptake in liver to plasma in diet-induced obese C57Bl/6J mouse model", "type": "ADME, tissue-based"}, "Rattus norvegicus [3]": {"species_on_record": "Rattus norvegicus", "experiment": "Toxicity in hypercholesterolemic rat model assessed as effect on TSH level", "type": "organism-based", "conditions": "in vivo"}, "Homo sapiens [4]": {"test_system": "Homo sapiens", "experiment": "Antidyslipidemic activity in healthy human with mildly elevated LDL-C level assessed as reduction in triglyceride at 50 to 200 mg, po qd for 2 weeks by multiple ascending dose study relative to placebo control", "type": "functional", "set-up": "scale not given: the % may be the effect or the level left", "in_short": "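Multiple ascending dose study lasting 2 weeks, run after a single ascending dose study. Healthy subjects with LDL-C >110 mg/dL took oral doses once daily from 5 to 200 mg. Safety, thyroid axis measures (free T4, free T3, TSH), heart rate, QT and liver enzymes were monitored. Lipid changes were compared with placebo.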"}, "Rattus norvegicus [5]": {"species_on_record": "Rattus norvegicus", "experiment": "Toxicity in hypercholesterolemic rat model assessed as effect on central thyroid axis", "type": "organism-based", "conditions": "in vivo"}, "[6]": {"experiment": "Half life in rat at 5 mg/kg, iv", "type": "ADME, organism-based", "set-up": "dose 5 mg/kg, route intravenous", "conditions": "in vivo", "in_short": "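Rat pharmacokinetics after a 5 mg/kg dose given iv, or given orally as a suspension. Values are means with SD from N = 3 rats.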"}, "Mus musculus": {"species_on_record": "Mus musculus", "experiment": "Antidyslipidemic activity in diet-induced obese C57Bl/6J mouse model assessed as improvement of insulin sensitivity", "type": "functional, organism-based"}, "Oryctolagus cuniculus": {"species_on_record": "Oryctolagus cuniculus", "experiment": "Toxicity in hypercholesterolemic rabbit model assessed as effect on central thyroid axis", "type": "organism-based", "conditions": "in vivo"}, "[7]": {"experiment": "Fraction unbound in human", "type": "ADME, organism-based", "conditions": "in vivo"}, "Rattus norvegicus [8]": {"test_system": "Rattus norvegicus", "experiment": "Toxicity in thyroidectomized rat assessed as T3 activity at 37.5 mg/kg, ip measured after 6 hrs", "type": "organism-based", "set-up": "dose 37.5 mg/kg, route intraperitoneal", "conditions": "in vivo", "in_short": "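Thyroidectomized rats, 4 per group, dosed ip at 5, 20 and 37.5 mg/kg in 4% DMSO, 15% PEG-400 and 81% of 30% HPBCD in phosphate buffer. Cardiac α-MHC hnRNA was measured 6 h post-dose and expressed relative to euthyroid or T3-treated full activity. Plasma exposure was measured at 6 h.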"}, "Homo sapiens [9]": {"test_system": "Homo sapiens", "experiment": "Antidyslipidemic activity in healthy human with mildly elevated LDL-C level assessed as reduction in lipids at 80 mg, po qd", "type": "functional, organism-based"}, "Homo sapiens [10]": {"test_system": "Homo sapiens", "experiment": "Toxicity in healthy human with mildly elevated LDL-C level assessed as effect on TSH level at 100 to 200 mg, po qd for 2 weeks", "type": "organism-based", "conditions": "in vivo, 336 h", "in_short": "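Healthy subjects with LDL-C >110 mg/dL received once daily oral doses for 2 weeks in a multiple ascending dose study. Free T3, free T4 and TSH were compared with placebo.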"}, "Homo sapiens [11]": {"test_system": "Homo sapiens", "experiment": "Toxicity in healthy human with mildly elevated LDL-C level assessed as effect on QT interval at 5 to 200 mg, po qd for 2 weeks by multiple ascending dose study", "type": "organism-based", "conditions": "in vivo, 336 h", "in_short": "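Multiple ascending dose study after single ascending dose study. Healthy subjects with LDL-C >110 mg/dL received once daily oral doses of 5 to 200 mg for 2 weeks. Safety and tolerability were assessed, covering QT interval, heart rate, vital signs and liver enzymes.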"}, "Cytochrome P450 3A4": {"target": "Cytochrome P450 3A4 (Homo sapiens, UniProt P08684)", "sequence (P08684 whole entry)": "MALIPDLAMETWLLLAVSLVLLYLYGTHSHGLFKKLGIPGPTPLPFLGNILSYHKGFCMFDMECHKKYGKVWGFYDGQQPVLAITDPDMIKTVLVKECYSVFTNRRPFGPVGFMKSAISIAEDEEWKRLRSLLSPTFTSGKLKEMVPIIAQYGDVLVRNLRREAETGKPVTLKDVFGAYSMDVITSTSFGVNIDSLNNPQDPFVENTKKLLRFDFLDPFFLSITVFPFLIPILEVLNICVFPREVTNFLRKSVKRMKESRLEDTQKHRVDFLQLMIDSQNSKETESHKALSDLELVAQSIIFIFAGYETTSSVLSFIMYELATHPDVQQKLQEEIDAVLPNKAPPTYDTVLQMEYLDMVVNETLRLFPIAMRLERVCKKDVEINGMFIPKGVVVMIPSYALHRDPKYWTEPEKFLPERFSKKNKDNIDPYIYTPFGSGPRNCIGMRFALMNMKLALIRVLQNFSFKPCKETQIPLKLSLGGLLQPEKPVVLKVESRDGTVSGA", "experiment": "Inhibition of CYP3A4 (unknown origin)", "type": "ADME"}},
  "note": "pIC50: −log10 of the molar value. Calls of active or inactive are those of the source. No cut-off for these calls is given here.",
  "data": [
    {"smiles": "CC(C)c1cc(Oc2c(Cl)cc(-n3nc(C#N)c(=O)[nH]c3=O)cc2Cl)n[nH]c1=O", "note": "[RESMETIROM]", "values": [
      {"measurement": "hepatocyte CLint", "setting": "[1]", "value": 1.04, "unit": "µL/min/1e6 cells"},
      {"measurement": "Kp", "setting": "[2]", "value": 8},
      {"measurement": "Activity", "setting": "Rattus norvegicus [3]", "value": "Non-toxic"},
      {"measurement": "Activity", "setting": "Homo sapiens [4]", "value": "<=60%"},
      {"measurement": "Activity", "setting": "Rattus norvegicus [5]", "value": "Non-toxic"},
      {"measurement": "half-life", "setting": "[6]", "value": 3.4, "unit": "h"},
      {"measurement": "Activity", "setting": "Mus musculus", "value": "Active"},
      {"measurement": "Activity", "setting": "Oryctolagus cuniculus", "value": "Non-toxic"},
      {"measurement": "Fu", "setting": "[7]", "value": 0.6, "unit": "%"},
      {"measurement": "Activity", "setting": "Rattus norvegicus [8]", "value": 0, "unit": "%"},
      {"measurement": "Activity", "setting": "Homo sapiens [9]", "value": "Active"},
      {"measurement": "Activity", "setting": "Homo sapiens [10]", "value": "Non-toxic"},
      {"measurement": "Activity", "setting": "Homo sapiens [11]", "value": "Non-toxic"},
      {"measurement": "pIC50", "setting": "Cytochrome P450 3A4", "value": "< 4.30"}
    ]}
  ]
}
